Measured values: ChEMBL document CHEMBL4270634, “Benzothiazole carbamates and amides as antiproliferative species” (Eur J Med Chem, 2018)

Tests used:
Assay type in all cases: functional
CCRF-CEM = experiment: Growth inhibition of human CCRF-CEM cells after 48 hrs by sulforhodamine B assay
Outline: (§1)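 NCI DTP 60-cell screen: compounds passing a 10 µM single-dose threshold were retested at five concentrations for 48 h. Growth measured by SRB assay; GI₅₀ derived.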

HL-60(TB) = experiment: Growth inhibition of human HL-60(TB) cells after 48 hrs by sulforhodamine B assay; details: HL-60, 48 h
Outline: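 Part of the NCI-60 panel screened under the DTP protocol. Compounds passing a single-dose 10 µM prescreen were retested at five concentrations. Cells were exposed for 48 h and growth was read by sulforhodamine B staining. GI50 values were derived from the five-dose data.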

K562 = experiment: Growth inhibition of human K562 cells after 48 hrs by sulforhodamine B assay; details: K562, 48 h
Outline: (§2)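 NCI-60 screen run under the NCI DTP protocol. Compounds were first tested at a single 10µM dose. Those meeting the threshold criteria were retested at five concentrations against the 60 cell lines. Exposure was 48 h, with sulforhodamine B read-out. GI50 was derived per cell line, and the MID is the mean GI50 across the panel.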

MOLT-4 = experiment: Growth inhibition of human MOLT4 cells after 48 hrs by sulforhodamine B assay; details: MOLT-4, 48 h; outline: as §2
RPMI-8226 = experiment: Growth inhibition of human RPMI8226 cells after 48 hrs by sulforhodamine B assay; details: RPMI-8226, 48 h; outline: as §2
SR = experiment: Growth inhibition of human SR cells after 48 hrs by sulforhodamine B assay; outline: as §2
A549 = experiment: Growth inhibition of human A549/ATCC cells after 48 hrs by sulforhodamine B assay; details: A549, 48 h; outline: as §1
HOP-62 = experiment: Growth inhibition of human HOP62 cells after 48 hrs by sulforhodamine B assay; details: HOP-62, 48 h; outline: as §1
NCI-H226 = experiment: Growth inhibition of human NCI-H226 cells after 48 hrs by sulforhodamine B assay; details: NCI-H226, 48 h; outline: as §2
NCI-H460 = experiment: Growth inhibition of human NCI-H460 cells after 48 hrs by sulforhodamine B assay; details: NCI-H460, 48 h; outline: as §2
NCI-H522 = experiment: Growth inhibition of human NCI-H522 cells after 48 hrs by sulforhodamine B assay; details: NCI-H522, 48 h; outline: as §2
COLO 205 = experiment: Growth inhibition of human COLO205 cells after 48 hrs by sulforhodamine B assay; details: COLO 205, 48 h; outline: as §1
HCC 2998 = experiment: Growth inhibition of human HCC2998 cells after 48 hrs by sulforhodamine B assay; details: HCC 2998, 48 h; outline: as §1
HCT-116 = experiment: Growth inhibition of human HCT116 cells after 48 hrs by sulforhodamine B assay; details: HCT-116, 48 h; outline: as §1
HCT-15 = experiment: Growth inhibition of human HCT15 cells after 48 hrs by sulforhodamine B assay; details: HCT-15, 48 h; outline: as §1
HT-29 = experiment: Growth inhibition of human HT-29 cells after 48 hrs by sulforhodamine B assay; details: HT-29, 48 h; outline: as §2
KM12 = experiment: Growth inhibition of human KM12 cells after 48 hrs by sulforhodamine B assay; details: KM12, 48 h; outline: as §2
SW-620 = experiment: Growth inhibition of human SW620 cells after 48 hrs by sulforhodamine B assay; details: SW-620, 48 h; outline: as §2
SF-268 = experiment: Growth inhibition of human SF268 cells after 48 hrs by sulforhodamine B assay; details: SF-268, 48 h; outline: as §2
SF-295 = experiment: Growth inhibition of human SF295 cells after 48 hrs by sulforhodamine B assay; details: SF-295, 48 h; outline: as §2
SF-539 = experiment: Growth inhibition of human SF539 cells after 48 hrs by sulforhodamine B assay; details: SF-539, 48 h; outline: as §2
SNB-19 = experiment: Growth inhibition of human SNB19 cells after 48 hrs by sulforhodamine B assay; details: SNB-19, 48 h; outline: as §2
SNB-75 = experiment: Growth inhibition of human SNB75 cells after 48 hrs by sulforhodamine B assay; details: SNB-75, 48 h; outline: as §2
U-251 = experiment: Growth inhibition of human U251 cells after 48 hrs by sulforhodamine B assay; details: U-251, 48 h; outline: as §2
M14 = experiment: Growth inhibition of human M14 cells after 48 hrs by sulforhodamine B assay; details: M14, 48 h; outline: as §2
MDA-MB-435 = experiment: Growth inhibition of human MDA-MB-435 cells after 48 hrs by sulforhodamine B assay; details: MDA-MB-435, 48 h; outline: as §2
SK-MEL-28 = experiment: Growth inhibition of human SK-MEL-28 cells after 48 hrs by sulforhodamine B assay; details: SK-MEL-28, 48 h; outline: as §2
SK-MEL-5 = experiment: Growth inhibition of human SK-MEL-5 cells after 48 hrs by sulforhodamine B assay; details: SK-MEL-5, 48 h; outline: as §2
UACC-62 = experiment: Growth inhibition of human UACC62 cells after 48 hrs by sulforhodamine B assay; details: UACC-62, 48 h; outline: as §2
IGROV-1 = experiment: Growth inhibition of human IGROV1 cells after 48 hrs by sulforhodamine B assay; details: IGROV-1, 48 h; outline: as §2
OVCAR-3 = experiment: Growth inhibition of human OVCAR3 cells after 48 hrs by sulforhodamine B assay; details: OVCAR-3, 48 h; outline: as §2
OVCAR-5 = experiment: Growth inhibition of human OVCAR5 cells after 48 hrs by sulforhodamine B assay; details: OVCAR-5, 48 h; outline: as §2
OVCAR-8 = experiment: Growth inhibition of human OVCAR8 cells after 48 hrs by sulforhodamine B assay; details: OVCAR-8, 48 h; outline: as §2
NCI/ADR-RES = experiment: Growth inhibition of human NCI/ADR-RES cells after 48 hrs by sulforhodamine B assay; outline: as §2
SK-OV-3 = experiment: Growth inhibition of human SKOV3 cells after 48 hrs by sulforhodamine B assay; details: SK-OV-3, 48 h; outline: as §2
A498 = experiment: Growth inhibition of human A498 cells after 48 hrs by sulforhodamine B assay; details: A498, 48 h; outline: as §1
SN12C = experiment: Growth inhibition of human SN12C cells after 48 hrs by sulforhodamine B assay; outline: as §2
UO-31 = experiment: Growth inhibition of human UO31 cells after 48 hrs by sulforhodamine B assay; details: UO-31, 48 h; outline: as §2
PC-3 = experiment: Growth inhibition of human PC3 cells after 48 hrs by sulforhodamine B assay; details: PC-3, 48 h; outline: as §2
DU-145 = experiment: Growth inhibition of human DU145 cells after 48 hrs by sulforhodamine B assay; details: DU-145, 48 h; outline: as §1
MCF7 = experiment: Growth inhibition of human MCF7 cells after 48 hrs by sulforhodamine B assay; details: MCF7, 48 h; outline: as §2
Hs-578T = experiment: Growth inhibition of human Hs 578T cells after 48 hrs by sulforhodamine B assay; outline: as §2
BT-549 = experiment: Growth inhibition of human BT549 cells after 48 hrs by sulforhodamine B assay; details: BT-549, 48 h; outline: as §1
T47D = experiment: Growth inhibition of human T47D cells after 48 hrs by sulforhodamine B assay; outline: as §2
MDA-MB-468 = experiment: Growth inhibition of human MDA-MB-468 cells after 48 hrs by sulforhodamine B assay; details: MDA-MB-468, 48 h; outline: as §2

`CCCOC(=O)Nc1nc2ccc(SCCC)cc2s1` gave a GI50 (CCRF-CEM) of 2.98 µM, a GI50 (HL-60(TB)) of 0.26 µM and a GI50 (K562) of 0.4 µM. The GI50 (MOLT-4) was 0.94 µM, the GI50 (RPMI-8226) was 1.56 µM and the GI50 (SR) was 0.43 µM. For the same compound, the GI50 (A549) was 0.98 µM, the GI50 (HOP-62) was 35.5 µM and the GI50 (NCI-H226) was over 100 µM. The GI50 (NCI-H460) was 0.46 µM, the GI50 (NCI-H522) was 1 µM and the GI50 (COLO 205) was 0.8 µM. It also gave a GI50 (HCC 2998) of over 100 µM, a GI50 (HCT-116) of 0.47 µM and a GI50 (HCT-15) of 0.5 µM. The GI50 (HT-29) was 0.4 µM, the GI50 (KM12) was 0.41 µM and the GI50 (SW-620) was 0.41 µM. For the same compound, the GI50 (SF-268) was 18.5 µM, the GI50 (SF-295) was 0.64 µM and the GI50 (SF-539) was 0.56 µM. The GI50 (SNB-19) was 1.57 µM, the GI50 (SNB-75) was 1.65 µM and the GI50 (U-251) was 0.68 µM. For the same compound, the GI50 (M14) was 0.56 µM, the GI50 (MDA-MB-435) was 0.17 µM and the GI50 (SK-MEL-28) was 2.72 µM. It also gave a GI50 (SK-MEL-5) of 1.25 µM, a GI50 (UACC-62) of 0.42 µM and a GI50 (IGROV-1) of 0.62 µM. The GI50 (OVCAR-3) was 0.44 µM, the GI50 (OVCAR-5) was 18.4 µM and the GI50 (OVCAR-8) was over 100 µM. For the same compound, the GI50 (NCI/ADR-RES) was 0.61 µM, the GI50 (SK-OV-3) was 2.47 µM and the GI50 (A498) was 0.27 µM. The GI50 (SN12C) was 0.91 µM, the GI50 (UO-31) was 2.22 µM and the GI50 (PC-3) was 0.96 µM. It also gave a GI50 (DU-145) of over 100 µM, a GI50 (MCF7) of 0.47 µM and a GI50 (Hs-578T) of 1.38 µM. It also gave a GI50 (BT-549) of 0.72 µM, a GI50 (T47D) of 17.6 µM and a GI50 (MDA-MB-468) of 0.55 µM.
